The values that follow come from ChEMBL document CHEMBL3739301, “Design, synthesis and biological evaluation of tricyclic diterpene derivatives as novel neuroprotective agents against ischemic brain injury” (Eur J Med Chem, 2015).

Activity calls are given as the source filed them. The calls are words filed in the database; no cut-off is given here.

The nature of data set [1]: Neuroprotective activity against oxygen-glucose deprivation-induced neuronal cell death in Sprague-Dawley rat CGN cells at 50 uM preincubated for 24 hrs followed by induction of oxygen-glucose deprivation measured after 24 hrs relative to control. Format: functional.
Data set [2] has as its system Rattus norvegicus. Nature of the data set: Anti-ischemic activity in Sprague-Dawley rat transient middle cerebral artery occlusion model assessed as reduction in neurological deficit at 3 mg/kg, iv administered for 2 to 6 hrs post middle cerebral artery occlusion measured at 24 hrs. Format: functional, organism-based. A digest of the protocol:
(§1)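 Male SD rats (260–280 g); intraluminal nylon suture (~0.26 mm, round tip) occluded MCA for 2 h, then withdrawn for reperfusion, body temperature held at 37 °C. Given iv at 2, 4 and 6 h after ischemia onset; 10 mg/kg in DMSO or 3 mg/kg in saline; DMSO or saline vehicle controls. Neurological score at 24 h after MCAO; n = 8–12, mean ± SD.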

In data set [3] the test system is Rattus norvegicus. The experiment in a line: Antioxidant activity in Sprague-Dawley rat transient middle cerebral artery occlusion model assessed as […] in SOD level in ipsilateral cortex at 3 mg/kg, iv measured at 24 hrs post middle cerebral artery occlusion. It counts as functional, organism-based. A digest of the protocol: (§2)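 Rat tMCAO: 2 h suture occlusion, then reperfusion. Dosing iv at 2, 4 and 6 h after onset, 10 mg/kg (DMSO) or 3 mg/kg (saline). At 24 h the ipsilateral cortex was lysed in RIPA buffer and protein quantified by BCA. GSH concentration and SOD activity were then measured with commercial kits.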

Data set [4] deals with Rattus norvegicus. The experiment in a line: Anti-ischemic activity in Sprague-Dawley rat transient middle cerebral artery occlusion model assessed as reduction in infarct volume at 3 mg/kg, iv administered for 2 to 6 hrs post middle cerebral artery occlusion measured at 24 hrs by TTC staining-based morphometric analysis. Format: organism-based. The following applies: in vivo. A digest of the protocol:
(§3)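 Male Sprague-Dawley rats (260-280 g), middle cerebral artery occluded 2 h by intraluminal nylon monofilament, then reperfused; body temperature held at 37 C. Drug given iv at 2, 4 and 6 h after ischemia onset (test agent in DMSO, edaravone in saline; vehicle controls). Neurological scoring at 24 h; 2 mm coronal slices stained with 2% TTC 20 min at 37 C, formalin-fixed; infarct volume by morphometry; n = 8-12.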

Data set [5] can be described thus: Neuroprotective activity against glutamate-induced neuronal cell death in Sprague-Dawley rat CGN cells at 50 uM preincubated for 24 hrs followed by glutamate challenge measured after 24 hrs relative to control. It counts as functional.
A short description of data set [6]: Neuroprotective activity against glutamate-induced neuronal cell death in Sprague-Dawley rat CGN cells assessed as cell viability at 50 uM preincubated for 24 hrs followed by glutamate challenge measured after 24 hrs by MTT assay (reference value: 40.4%). Format: functional. The following applies: read-out: Activity.
The nature of data set [7]: Neuroprotective activity against oxygen-glucose deprivation-induced neuronal cell death in Sprague-Dawley rat CGN cells assessed as cell viability at 50 uM preincubated for 24 hrs followed by induction of oxygen-glucose deprivation measured after 24 hrs by MTT assay (reference value: 48.7%). The following applies: read-out: Activity. It counts as functional. For orientation: Tetrazolium assays rely on reduction of a dye to a coloured formazan, in cell work by metabolically active cells.

In data set [8] the test system is Rattus norvegicus. The experiment in a line: Antioxidant activity in Sprague-Dawley rat transient middle cerebral artery occlusion model assessed as […] in GSH level in ipsilateral cortex at 3 mg/kg, iv measured at 24 hrs post middle cerebral artery occlusion. It counts as functional, organism-based. The gist of the method:
as §2

In data set [9] the test system is Rattus norvegicus. Nature of the data set: Antioxidant activity in Sprague-Dawley rat transient middle cerebral artery occlusion model assessed as […] in SOD level in ipsilateral cortex at 10 mg/kg, iv measured at 24 hrs post middle cerebral artery occlusion. It counts as functional, organism-based. A digest of the protocol:
as §2

The nature of data set [10]: Neuroprotective activity against oxygen-glucose deprivation-induced neuronal cell death in Sprague-Dawley rat CGN cells at 10 uM preincubated for 24 hrs followed by induction of oxygen-glucose deprivation measured after 24 hrs relative to control. It counts as functional.
The test system of data set [11] is neuronal. Nature of the data set: Neuroprotective activity against glutamate-induced neuronal cell death in Sprague-Dawley rat CGN cells assessed as increase in GSH level at 10 uM preincubated for 24 hrs followed by glutamate challenge measured after 24 hrs. Format: functional, cell-based. The gist of the method:
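Granule neurons pretreated 24 h with […] compound, then […] for 24 h. Lysed in buffer containing protease inhibitor cocktail; protein determined by BCA. SOD activity and GSH level measured with commercial kits. n = 3, mean ± SD.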

Data set [12] is described as follows: Neuroprotective activity in Sprague-Dawley rat CGN cells assessed as upregulation of HO-1 expression after 24 hrs by Western blot analysis. Format: functional, cell-based. The gist of the method: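 Primary granule neurons treated with a concentration series for 24 h, lysed in RIPA buffer, protein by BCA. Separated on 15% SDS-PAGE, transferred to PVDF, blocked in 5% BSA. Primary antibody overnight at 4 °C, secondary 30 min at room temperature; chemiluminescent detection. HO-1 quantified by densitometry normalized to β-actin. n = 3, mean ± SD.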
(A western blot detects proteins with antibodies after separation by electrophoresis.)

Data set [13] is described as follows: Neuroprotective activity against oxygen-glucose deprivation-induced neuronal cell death in Sprague-Dawley rat CGN cells assessed as cell viability at 10 uM preincubated for 24 hrs followed by induction of oxygen-glucose deprivation measured after 24 hrs by MTT assay (reference value: 48.7%). It counts as functional. The settings on record: read-out: Activity.

Data set [14] can be described thus: Neuroprotective activity against glutamate-induced neuronal cell death in Sprague-Dawley rat CGN cells assessed as cell viability at 10 uM preincubated for 24 hrs followed by glutamate challenge measured after 24 hrs by MTT assay (reference value: 40.4%). Format: functional. The following applies: read-out: Activity.
The nature of data set [15]: Cytotoxicity against Sprague-Dawley rat CGN cells at <10 uM after 72 hrs by MTT assay. It counts as cell-based. The gist of the method:
(§4)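 Primary cerebellar granule neurons from 8-day SD rat pups; cytosine arabinoside […] added at 24 h, used at DIV 6–8. Cells exposed to a concentration series for 72 h, 0.1% DMSO final. Viability by MTT (0.5 mg/ml, 4 h, 37 °C); formazan dissolved in DMSO, OD 570 nm. n = 3, mean ± SD.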

In data set [16] the test system is Rattus norvegicus. The experiment in a line: Antioxidant activity in Sprague-Dawley rat transient middle cerebral artery occlusion model assessed as […] in GSH level in ipsilateral cortex at 10 mg/kg, iv measured at 24 hrs post middle cerebral artery occlusion. It counts as functional, organism-based. A digest of the protocol:
as §2

The nature of data set [17]: Cytotoxicity against Sprague-Dawley rat CGN cells at 50 to 100 uM after 72 hrs by MTT assay. It counts as cell-based. A digest of the protocol:
as §4

Data set [18] has as its system neuronal. Nature of the data set: Neuroprotective activity against glutamate-induced neuronal cell death in Sprague-Dawley rat CGN cells assessed as increase in SOD level at 10 uM preincubated for 24 hrs followed by glutamate challenge measured after 24 hrs. It counts as functional, cell-based.
Data set [19] has as its system Rattus norvegicus. The experiment in a line: Anti-ischemic activity in Sprague-Dawley rat transient middle cerebral artery occlusion model assessed as reduction in neurological deficit at 10 mg/kg, iv administered for 2 to 6 hrs post middle cerebral artery occlusion measured at 24 hrs. Format: functional, organism-based. The gist of the method: as §1
In data set [20] the test system is neuronal. The experiment in a line: Neuroprotective activity against glutamate-induced neuronal cell death in Sprague-Dawley rat CGN cells assessed as increase in cell viability preincubated for 24 hrs followed by glutamate challenge measured after 24 hrs by MTT assay. Format: functional, cell-based.
A short description of data set [21]: Neuroprotective activity against glutamate-induced neuronal cell death in Sprague-Dawley rat CGN cells at 10 uM preincubated for 24 hrs followed by glutamate challenge measured after 24 hrs relative to control. It counts as functional.
Data set [22] has as its system Rattus norvegicus. Nature of the data set: Toxicity in Sprague-Dawley rat transient middle cerebral artery occlusion model at 10 mg/kg, iv. It counts as organism-based. The following applies: in vivo.
The test system of data set [23] is Rattus norvegicus. Nature of the data set: Anti-ischemic activity in Sprague-Dawley rat transient middle cerebral artery occlusion model assessed as reduction in infarct volume at 10 mg/kg, iv administered for 2 to 6 hrs post middle cerebral artery occlusion measured at 24 hrs by TTC staining-based morphometric analysis. Format: organism-based. Further details: scale not given: the % may be the effect or the level left. The following applies: in vivo. A digest of the protocol:
as §3

Data set [24] is described as follows: Permeability of the compound at 25 ug/ml after 18 hrs by PAMPA assay. Format: ADME. The following applies: read-out: permeability. (In general: The PAMPA barrier holds no transporters, so it reflects passive diffusion.)
Data set [25] is described as follows: Neuroprotective activity against nutrient deprivation-induced neuronal cell death in Sprague-Dawley rat CGN cells at 10 uM preincubated for 24 hrs followed by induction of nutrient deprivation measured after 24 hrs relative to control. It counts as functional. A digest of the protocol:
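Primary rat cerebellar granule neurons (8-day-old Sprague-Dawley pups, DIV 6-8) pretreated 24 h with compound (0.1% DMSO final), then deprived of B27 serum substitute for 24 h. MTT viability (0.5 mg/ml, 4 h) read at 570 nm against control = 100%; neuroprotection percentage derived from the basal deprived value; mean ± SD, n = 3.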

A short description of data set [26]: Neuroprotective activity against oxygen-glucose deprivation-induced neuronal cell death in Sprague-Dawley rat CGN cells assessed as cell viability at 1 uM preincubated for 24 hrs followed by induction of oxygen-glucose deprivation measured after 24 hrs by MTT assay (reference value: 48.7%). Format: functional. The settings on record: read-out: Activity.

With `CC1=NN(c2ccccc2)C(=O)C1` [EDARAVONE], the figures for the Activity (in [1]; in the data set on Rattus norvegicus [4]; in [5]) were 72.3%, “Active” and 77.7%, respectively. In addition, the outcome in the data set with Rattus norvegicus [2], with Rattus norvegicus [3] and in the data set on Rattus norvegicus [8] was Active. The viability at 50 µM in [6] came out at 86.7%; in data set [7], 85.8%.

In the case of `CCCCNC(=O)c1cc2c(cc1OC)[C@@]1(C)CC[C@H](O)C(C)(C)[C@@H]1CC2`, the result with Rattus norvegicus [9], in the data set on neuronal [11], in the data set on Rattus norvegicus [16], in the data set on neuronal [18] and in the data set with Rattus norvegicus [19] was Active. In addition, the Activity in data set [10] was 75.4%; in data set [12] it was “Dose-dependent effect”; in data set [15] it was “Non-toxic”; in data set [17], “Toxic”; in the data set on neuronal [20], “Dose-dependent effect”; in [21] it was 90.1%. The Activity result is reported as “Non-toxic” in the data set with Rattus norvegicus [22], 44% in the data set on Rattus norvegicus [23] and 25.9% in data set [25]. Moreover, the viability at 10 µM in [13] turned out to be 87.4%; in data set [14] it was 94.1%. In data set [24], the Papp at 18 h, 25 ug/ml turned out to be 11.3 ×10⁻⁶ cm/s. For the same compound, the viability at 1 µM in data set [26] is 58.9%.
